Measured values as given in ChEMBL document CHEMBL1275524, “Activities of antifungal agents against yeasts and filamentous fungi: assessment according to the methodology of the European Committee on Antimicrobial Susceptibility Testing” (2008).
Values after ≈ are worked out from the molar mass of the structure shown.

Experiments:
Aspergillus flavus [1] = assay: Antifungal activity against Aspergillus flavus by EUCAST method; assay type: functional
Aspergillus terreus = assay: Antifungal activity against Aspergillus terreus; assay type: functional
Curvularia lunata [2] = assay: Antifungal activity against Curvularia lunata by EUCAST method; assay type: functional; details: read-out: MEC
Summary of the method: (§1)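 Dematiaceous fungi were tested by the EUCAST spore-forming mold reference procedure: flat-bottom microdilution plates, RPMI 1640 plus 2% glucose, inoculum 2 × 105 to 5 × 10^5 CFU/ml. Endpoints were read visually at 24 and 48 h. Polyenes and azoles: 100% growth reduction vs drug-free control. CPF: minimum effective concentration. Run in duplicate and repeated twice.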

Candida tropicalis = assay: Antifungal activity against Candida tropicalis by EUCAST method; assay type: functional
Summary of the method: (§2)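 Broth microdilution in flat-bottom plates in RPMI 1640 with 2% glucose; inoculum 0.5 × 105 to 2.5 × 10^5 CFU/ml. MICs were read spectrophotometrically at 24 h. AMB endpoint: ≥90% growth reduction vs drug-free control well. Azole and CPF endpoint: 50% reduction in optical density. MFC was taken as the lowest concentration giving 99% killing.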

[3] = Antifungal activity against Rhinocladiella aquaspersa; assay type: functional; summary of the method: as §1
Aspergillus fumigatus [4] = assay: Antifungal activity against Aspergillus fumigatus by EUCAST method; assay type: functional
[5] = Antifungal activity against Cryptococcus neoformans var. neoformans by EUCAST method; assay type: functional; details: Cryptococcus deneoformans
Summary of the method: (§3)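 EUCAST yeast microdilution, modified for nonfermentative yeasts: plates were sealed and agitated at 350 rpm and 30°C for 48 h.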

Absidia [6] = assay: Antifungal activity against Absidia species by EUCAST method; assay type: functional; details: read-out: MEC
Rhizopus = assay: Antifungal activity against Rhizopus species by EUCAST method; assay type: functional; details: read-out: MEC
Summary of the method: (§4)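 Broth microdilution following the EUCAST reference procedure for spore-forming moulds, in flat-bottom plates with RPMI 1640 plus 2% glucose. Inoculum was 2 × 10^5 to 5 × 10^5 CFU/ml. MICs were read visually at 24 and 48 h as 100% growth reduction versus a drug-free control for polyenes and azoles. MEC was used for caspofungin. Tests were run in duplicate and repeated twice.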

Mucor [7] = assay: Antifungal activity against Mucor species by EUCAST method; assay type: functional; details: read-out: MEC
Rhizomucor = assay: Antifungal activity against Rhizomucor species by EUCAST method; assay type: functional; details: read-out: MEC; summary of the method: as §4
Scedosporium apiospermum [8] = assay: Antifungal activity against Scedosporium apiospermum; assay type: functional; summary of the method: as §4
Lomentospora prolificans = assay: Antifungal activity against Scedosporium prolificans; assay type: functional; summary of the method: as §4
Nakaseomyces glabratus = assay: Antifungal activity against Candida glabrata; assay type: functional; summary of the method: as §2
Cunninghamella [9] = assay: Antifungal activity against Cunninghamella species by EUCAST method; assay type: functional; details: read-out: MEC
Aspergillus flavus [10] = assay: Antifungal activity against Aspergillus flavus; assay type: functional
Absidia [11] = assay: Antifungal activity against Absidia species; assay type: functional
Pichia kudriavzevii = assay: Antifungal activity against Candida krusei by EUCAST method; assay type: functional; summary of the method: as §2
Fusarium solani = assay: Antifungal activity against Fusarium solani; assay type: functional
Penicillium sp. = assay: Antifungal activity against Penicillium species; assay type: functional
[12] = test system: Meyerozyma guilliermondii; assay: Antifungal activity against Candida guilliermondii by EUCAST method; assay type: functional; summary of the method: as §2
Cunninghamella [13] = assay: Antifungal activity against Cunninghamella species; assay type: functional
Mucor [14] = assay: Antifungal activity against Mucor species; assay type: functional
Candida albicans = assay: Antifungal activity against Candida albicans; assay type: functional; summary of the method: as §2
Aspergillus fumigatus [15] = assay: Antifungal activity against Aspergillus fumigatus; assay type: functional
Curvularia lunata [16] = assay: Antifungal activity against Curvularia lunata; assay type: functional
[17] = Antifungal activity against Cryptococcus neoformans var. neoformans; assay type: functional; details: Cryptococcus deneoformans; summary of the method: as §3
[18] = test system: Meyerozyma guilliermondii; assay: Antifungal activity against Candida guilliermondii; assay type: functional; summary of the method: as §2
Curvularia australiensis = assay: Antifungal activity against Bipolaris australiensis by EUCAST method; assay type: functional; details: read-out: MEC; summary of the method: as §1
Geotrichum candidum [19] = assay: Antifungal activity against Geotrichum candidum; assay type: functional
Cryptococcus gattii = assay: Antifungal activity against Cryptococcus neoformans var. gattii by EUCAST method; assay type: functional, Cryptococcus bacillisporus; summary of the method: as §3
Fusarium oxysporum = assay: Antifungal activity against Fusarium oxysporum by EUCAST method; assay type: functional; details: read-out: MEC
Geotrichum candidum [20] = assay: Antifungal activity against Geotrichum candidum by EUCAST method; assay type: functional
Scedosporium apiospermum [21] = assay: Antifungal activity against Scedosporium apiospermum by EUCAST method; assay type: functional; details: read-out: MEC; summary of the method: as §4
Mucor hiemalis = assay: Antifungal activity against Mucor hiemalis by EUCAST method; assay type: functional; details: read-out: MEC
[22] = Antifungal activity against Rhizopus microsporus var. oligosporus by EUCAST method; assay type: functional; summary of the method: as §4

Structure (SMILES): CC[C@H](C)C[C@H](C)CCCCCCCCC(=O)N[C@H]1C[C@@H](O)[C@@H](NCCN)NC(=O)[C@@H]2[C@@H](O)CCN2C(=O)[C@H]([C@H](O)CCN)NC(=O)[C@H]([C@H](O)[C@@H](O)c2ccc(O)cc2)NC(=O)[C@@H]2C[C@@H](O)CN2C(=O)[C@H]([C@@H](C)O)NC1=O [CASPOFUNGIN]
- MIC (Aspergillus flavus [1]): 0.28 µg/mL (≈ 0.256 µM)
- minimal effective concentration (Aspergillus flavus [1]; read-out: MEC): 0.25 µg/mL
- MFC (Aspergillus terreus): > 8 µg/mL
- minimal effective concentration (Curvularia lunata [2]): > 8 µg/mL
- MIC (Candida tropicalis): 0.34 µg/mL (≈ 0.311 µM)
- MFC [3]: > 8 µg/mL
- MIC (Aspergillus fumigatus [4]): 0.45 µg/mL (≈ 0.412 µM)
- minimal effective concentration (Aspergillus fumigatus [4]; read-out: MEC): 0.25 µg/mL
- MIC [5]: 2.04 µg/mL (≈ 1.87 µM)
- minimal effective concentration (Absidia [6]): > 8 µg/mL
- minimal effective concentration (Rhizopus): > 8 µg/mL
- minimal effective concentration (Mucor [7]): > 8 µg/mL
- minimal effective concentration (Rhizomucor): > 8 µg/mL
- MFC (Scedosporium apiospermum [8]): > 8 µg/mL
- MFC (Lomentospora prolificans): > 8 µg/mL
- MFC (Nakaseomyces glabratus): 0.15 µg/mL (≈ 0.137 µM)
- minimal effective concentration (Cunninghamella [9]): > 8 µg/mL
- MFC (Aspergillus flavus [10]): > 8 µg/mL
- MFC (Absidia [11]): > 8 µg/mL
- MIC (Pichia kudriavzevii): 0.58 µg/mL (≈ 0.53 µM)
- MFC (Fusarium solani): > 8 µg/mL
- MFC (Penicillium sp.): > 8 µg/mL
- MIC [12]: 0.68 µg/mL (≈ 0.622 µM)
- MFC (Cunninghamella [13]): > 8 µg/mL
- MFC (Mucor [14]): > 8 µg/mL
- MFC (Candida albicans): 0.15 µg/mL (≈ 0.137 µM)
- MFC (Aspergillus fumigatus [15]): > 8 µg/mL
- MFC (Curvularia lunata [16]): > 8 µg/mL
- MFC [17]: > 8 µg/mL
- MFC [18]: > 2 µg/mL
- minimal effective concentration (Curvularia australiensis): > 8 µg/mL
- MFC (Geotrichum candidum [19]): > 8 µg/mL
- MIC (Cryptococcus gattii): 5.33 µg/mL (≈ 4.88 µM)
- minimal effective concentration (Fusarium oxysporum): > 8 µg/mL
- MIC (Geotrichum candidum [20]): 3 µg/mL (≈ 2.74 µM)
- minimal effective concentration (Scedosporium apiospermum [21]): > 8 µg/mL
- minimal effective concentration (Mucor hiemalis): > 8 µg/mL
- MEC [22]: > 8 µg/mL
